# Tests used:
# [1] = tested on: GABAARs expressed on splenocytes; assay: Automated patch-clamp electrophysiology for splenocytes; type: cell-based, mouse; conditions: splenocytes from ova s/c mice
# [2] = tested on: inflammatory cells in bronchoalveolar lavage fluid; assay: Inflammatory cells in BALF of ova s/c BALB/c mice; type: in vivo, mouse
# How it was run: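 Male BALB/c mice (5–10 wk), ova-sensitised/challenged, 10 per group; dexamethasone 4 mg/kg i.p. daily for 8 days (10% DMSO/40% propylene glycol/50% PBS); test compounds 100 mg/kg b.i.d. by gavage for 5 days. BAL with 1 ml Ca/Mg-free PBS, RBC lysis, Fc block, 30 min 4 °C antibody staining. CD45+ count gives cells/ml; CCR3+/GR1+/CD4+/CD11b+ frequencies × total; mean ± SEM versus vehicle.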
# [3] = tested on: airway hyperresponsiveness and airway eosinophilia; conditions: cited from earlier work
# [4] = tested on: human and guinea pig smooth muscle tissue; conditions: cited from earlier work
# [5] = cited from earlier work
smiles,measurement,setting,value
NCc1cc(=O)[nH]o1 [muscimol],induced current change relative to current change induced by GABA,[1],around 50%
C[C@@H]1C[C@H]2[C@@H]3CCC4=CC(=O)C=C[C@]4(C)[C@@]3(F)[C@@H](O)C[C@]2(C)[C@@]1(O)C(=O)CO [dexamethasone],CD4+ T cell population in BALF,[2]; 4 mg/kg i.p. for 8 days,significantly reduced
same,CD11b+ leukocyte population in BALF,[2]; i.p. 4 mg/kg daily for 8 days,as did dexamethasone treatment
same,eosinophils (CCR3+) in BALF by flow cytometry,[2]; i.p. 4 mg/kg daily for 8 days,almost completely eliminated
same,reduction of white blood cells in BALF,"[2]; i.p. 4 mg/kg daily for 8 days, compared with compounds 1 and 2",more pronounced
same,AHR in ova s/c mice,[3]; dexamethasone treated ova s/c mice,reduced AHR
C#Cc1ccc2c(c1)C(c1ccccc1F)=N[C@H](C)c1c(C(=O)OCC)ncn1-2 [SH-053-2′F-R-CH3],smooth muscle relaxation ex vivo,[4],relax human and guinea pig smooth muscle tissue
same,blood brain barrier crossing,[5],can cross the blood brain barrier
C=CCc1ccc(O)c(-c2ccc(O)c(CC=C)c2)c1 [honokiol],AHR and lung eosinophilia,"[3]; acute and chronic administration, ova s/c mouse asthma model",reduced AHR and lung eosinophilia
